In ChEMBL document CHEMBL5370639, “Structure-Based Lead Optimization of Enterovirus D68 2A Protease Inhibitors” (J Med Chem, 2023):

Assays:
enterovirus D68 = test: Antiviral activity against enterovirus D68 US/MO/14-18947 infected in human RD cells assessed as reduction in virus induced cytopathic effect by neutral red staining based CPE assay; format: functional, organism-based; settings: Enterovirus D, US/MO/14-18947, RD
In short: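 RD cells seeded overnight to ~90% confluency, washed with PBS containing Mg/Ca, infected with virus in DMEM/2% FBS/30 mM MgCl2 for at least 1 h at 33 °C, then compound added. Cells stained with 66 μg/mL neutral red for 2 h; uptake read at 540 nm. EC50 from dose-response fit; mean ± SD of two independent experiments, three repeats each.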

[1] = Inhibition of Enterovirus D68 US/KY/14-18953 2A protease expressed in Escherichia coli BL21(DE3) using Dabcyl-KIRIVNT/GPGEGGE-Edans as substrate incubated for 2 hrs by FRET assay
[2] = Cytotoxicity against human RD cells assessed as reduction in cell viability by neutral red staining based CPE assay; format: toxicity; settings: RD cells
In short: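 Uninfected RD cells, grown overnight to ~90% confluency, treated with compound under otherwise the same handling as the antiviral assay. Viability by neutral red uptake (66 μg/mL, 2 h, absorbance 540 nm). CC50 from best-fit dose-response curve; mean ± SD of two independent experiments, three repeats each.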

IC50 [1] [nM]	SMILES	EC50 (enterovirus D68) [nM]	CC50 [2] [µM]
4810	CC(C)(C)[C@H](NC(=O)CC12CC3CC(CC(C3)C1)C2)C(=O)N1C[C@@H]2CCC[C@@H]2[C@H]1C(=O)NC1(C(=O)C(=O)NC2CC2)CCC1	3230	> 150
90	CCC[C@H](NC(=O)[C@@H]1[C@H]2CCC[C@H]2CN1C(=O)[C@@H](NC(=O)CC1CCCCC1)C(C)(C)C)C(=O)C(=O)NC1CC1	380	> 150
> 20000	CC(C)(C)[C@H](NC(=O)[C@@H]1[C@H]2CCC[C@H]2CN1C(=O)[C@@H](NC(=O)CC12CC3CC(CC(C3)C1)C2)C(C)(C)C)C(=O)C(=O)NC1CC1	> 30000	> 150
4350	CCC[C@H](NC(=O)[C@@H]1[C@H]2CCC[C@H]2CN1C(=O)OCc1ccccc1)C(=O)C(=O)NC1CC1	25900	> 150
190	CC(C)(C)[C@H](NC(=O)CC12CC3CC(CC(C3)C1)C2)C(=O)N1C[C@@H]2CCC[C@@H]2[C@H]1C(=O)N[C@H](C(=O)C(N)=O)C1CCCCC1	140	> 150
180	CC(C)(C)Oc1ccc(C[C@H](NC(=O)[C@@H]2[C@H]3CCC[C@H]3CN2C(=O)[C@@H](NC(=O)CC23CC4CC(CC(C4)C2)C3)C(C)(C)C)C(=O)C(=O)NC2CC2)cc1	1730	9.79
1320	CCC[C@@H](C#N)NC(=O)[C@@H]1[C@H]2CCC[C@H]2CN1C(=O)[C@@H](NC(=O)CC12CC3CC(CC(C3)C1)C2)C(C)(C)C	3920	> 150
180	CC(C)(C)[C@H](NC(=O)CC12CC3CC(CC(C3)C1)C2)C(=O)N1C[C@@H]2CCC[C@@H]2[C@H]1C(=O)N[C@@H](Cc1c[nH]c2ccccc12)C(=O)C(=O)NC1CC1	280	> 150
120	CCC[C@H](NC(=O)[C@@H]1[C@H]2CCC[C@H]2CN1C(=O)[C@@H](NC(=O)CC1C2CC3CC(C2)CC1C3)C(C)(C)C)C(=O)C(=O)NC1CC1 (some centres not stated)	180	> 150
250	CCC[C@H](NC(=O)[C@@H]1[C@H]2CCC[C@H]2CN1C(=O)[C@@H](NC(=O)Cc1ccccc1)C(C)(C)C)C(=O)C(=O)NC1CC1	1970	> 150
100	CCC[C@H](NC(=O)[C@@H]1[C@H]2CCC[C@H]2CN1C(=O)[C@@H](NC(=O)CC1CCCC1)C(C)(C)C)C(=O)C(=O)NC1CC1	700	> 150
140	CC(C)(C)[C@H](NC(=O)CC12CC3CC(CC(C3)C1)C2)C(=O)N1C[C@@H]2CCC[C@@H]2[C@H]1C(=O)N[C@@H](CC1CC1)C(=O)C(=O)NC1CC1	230	34.9
760	CCC[C@H](NC(=O)[C@@H]1[C@H]2CCC[C@H]2CN1C(=O)[C@@H](NC(=O)OCc1ccccc1)C(C)(C)C)C(=O)C(=O)NC1CC1	2900	> 150
	CCC[C@H](NC(=O)[C@@H](NC(=O)[C@@H](NC(=O)CC12CC3CC(CC(C3)C1)C2)C(C)(C)C)C1CCCCC1)C(=O)C(=O)NC1CC1	> 1840	1.84
400	CCC[C@H](NC(=O)[C@@H]1[C@H]2CCC[C@H]2CN1C(=O)[C@@H](NC(=O)CC12CC3CC(CC(O)(C3)C1)C2)C(C)(C)C)C(=O)C(=O)NC1CC1	1850	> 150
	CCC[C@H](NC(=O)[C@H](CC1CCCCC1)NC(=O)[C@@H](NC(=O)CC12CC3CC(CC(C3)C1)C2)C(C)(C)C)C(=O)C(=O)NC1CC1	> 290	0.29
1160	CCC[C@H](NC(=O)[C@@H]1[C@H]2CCC[C@H]2CN1C(=O)[C@@H](NC(=O)NC(C)(C)C)C(C)(C)C)C(=O)C(=O)NC1CC1		
